In ChEMBL document CHEMBL1770131, “Radiosynthesis and preliminary evaluation of 4-[18F]fluoro-N-[4-[6-(isopropylamino)pyrimidin-4-yl]-1,3-thiazol-2-yl]-N-methylbenzamide as a new positron emission tomography ligand for metabotropic glutamate receptor subtype 1” (Bioorg Med Chem Lett, 2011):
Calls of active or inactive are those of the source. The calls are words filed in the database; no cut-off is given here.

What was measured:
[1] = biological target: Metabotropic glutamate receptor 1 (Rattus norvegicus) (UniProt P23385); test: Binding affinity to mGluR1 in rat pons-medulla at 1 MBq/ml after 30 mins by autoradiography; conditions: 1 M, tested as the 18F-labelled form
Sequence of Metabotropic glutamate receptor 1 (Rattus norvegicus) (P23385 19-1199 limits assumed): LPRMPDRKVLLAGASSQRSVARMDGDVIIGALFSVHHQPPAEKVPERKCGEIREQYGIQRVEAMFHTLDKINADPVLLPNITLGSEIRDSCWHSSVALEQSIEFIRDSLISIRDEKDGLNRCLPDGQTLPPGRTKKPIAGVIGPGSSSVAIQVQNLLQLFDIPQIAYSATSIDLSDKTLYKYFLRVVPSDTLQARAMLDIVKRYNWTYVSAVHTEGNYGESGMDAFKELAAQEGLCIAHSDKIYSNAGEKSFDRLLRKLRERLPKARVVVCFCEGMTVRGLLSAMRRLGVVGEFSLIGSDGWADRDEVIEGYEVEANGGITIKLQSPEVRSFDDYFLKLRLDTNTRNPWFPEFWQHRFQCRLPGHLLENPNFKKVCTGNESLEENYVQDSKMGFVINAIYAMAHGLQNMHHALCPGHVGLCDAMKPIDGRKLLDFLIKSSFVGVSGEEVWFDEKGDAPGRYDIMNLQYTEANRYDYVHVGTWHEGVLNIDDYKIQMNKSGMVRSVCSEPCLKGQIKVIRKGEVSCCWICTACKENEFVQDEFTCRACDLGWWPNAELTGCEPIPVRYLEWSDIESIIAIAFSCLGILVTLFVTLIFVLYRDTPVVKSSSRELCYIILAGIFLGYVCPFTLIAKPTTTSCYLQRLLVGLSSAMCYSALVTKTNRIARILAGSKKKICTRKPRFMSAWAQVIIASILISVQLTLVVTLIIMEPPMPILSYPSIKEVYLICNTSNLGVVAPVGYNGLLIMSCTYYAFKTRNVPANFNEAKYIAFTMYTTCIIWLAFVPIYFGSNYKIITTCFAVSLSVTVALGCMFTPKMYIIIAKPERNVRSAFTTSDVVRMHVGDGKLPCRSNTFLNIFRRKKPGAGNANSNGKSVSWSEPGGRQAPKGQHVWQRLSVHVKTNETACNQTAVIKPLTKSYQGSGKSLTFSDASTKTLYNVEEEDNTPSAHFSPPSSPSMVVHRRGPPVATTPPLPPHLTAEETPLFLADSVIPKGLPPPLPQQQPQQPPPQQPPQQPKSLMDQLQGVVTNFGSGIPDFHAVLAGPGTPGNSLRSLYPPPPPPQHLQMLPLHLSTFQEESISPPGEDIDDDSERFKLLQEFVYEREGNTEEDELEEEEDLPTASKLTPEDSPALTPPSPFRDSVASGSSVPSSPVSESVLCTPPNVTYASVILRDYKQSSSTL
Outline: (§1)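 Rat brain sections pre-incubated 3 × 5 min at room temperature in Tris-HCl (50 mM, pH 7.4, 1.2 mM MgCl2, 2 mM CaCl2). Then incubated 30 min at room temperature in fresh buffer with radioligand (1 MBq/mL; in saline with 5% ethanol and Tween80), with or without 1 µM unlabeled ligand, JNJ16259685 or MPEP. Washed 3 × 5 min in cold buffer, dipped in cold water, air-dried, exposed to imaging plate.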

[2] = biological target: Metabotropic glutamate receptor 1 (Rattus norvegicus) (UniProt P23385); test: Binding affinity to mGluR1 in rat striatum at 1 MBq/ml after 30 mins by autoradiography in presence of 1 uM non-radiolabeled compound; format: tissue-based; conditions: 1 M, tested as the 18F-labelled form; outline: as §1
[3] = biological target: Metabotropic glutamate receptor 1 (Rattus norvegicus) (UniProt P23385); test: Binding affinity to mGluR1 in rat cerebral cortex at 1 MBq/ml after 30 mins by autoradiography in presence of 1 uM of mGluR1 antagonist JNJ16259685; format: tissue-based; conditions: 1 M, tested as the 18F-labelled form; outline: as §1
[4] = biological target: Metabotropic glutamate receptor 1 (Rattus norvegicus) (UniProt P23385); test: Binding affinity to mGluR1 in rat hippocampus at 1 MBq/ml after 30 mins by autoradiography in presence of 1 uM of mGluR5 antagonist MPEP; format: tissue-based; conditions: 1 M, tested as the 18F-labelled form; outline: as §1
[5] = biological target: Metabotropic glutamate receptor 1 (Rattus norvegicus) (UniProt P23385); test: Binding affinity to mGluR1 in rat thalamus at 1 MBq/ml after 30 mins by autoradiography in presence of 1 uM non-radiolabeled compound; format: tissue-based; conditions: 1 M, tested as the 18F-labelled form; outline: as §1
[6] = biological target: Metabotropic glutamate receptor 1 (Rattus norvegicus) (UniProt P23385); test: Binding affinity to mGluR1 in rat thalamus at 1 MBq/ml after 30 mins by autoradiography; format: tissue-based; conditions: 1 M, tested as the 18F-labelled form; outline: as §1
[7] = biological target: Metabotropic glutamate receptor 1 (Rattus norvegicus) (UniProt P23385); test: Binding affinity to mGluR1 in rat whole brain at 1 MBq/ml after 30 mins by autoradiography in presence of 1 uM non-radiolabeled compound; conditions: 1 M, tested as the 18F-labelled form; outline: as §1
[8] = biological target: Metabotropic glutamate receptor 1 (Rattus norvegicus) (UniProt P23385); test: Binding affinity to mGluR1 in rat striatum at 1 MBq/ml after 30 mins by autoradiography; format: tissue-based; conditions: 1 M, tested as the 18F-labelled form; outline: as §1
[9] = biological target: Metabotropic glutamate receptor 1 (Rattus norvegicus) (UniProt P23385); test: Binding affinity to mGluR1 in rat striatum at 1 MBq/ml after 30 mins by autoradiography in presence of 1 uM of mGluR1 antagonist JNJ16259685; format: tissue-based; conditions: 1 M, tested as the 18F-labelled form; outline: as §1
[10] = biological target: Metabotropic glutamate receptor 1 (Rattus norvegicus) (UniProt P23385); test: Binding affinity to mGluR1 in rat pons-medulla at 1 MBq/ml after 30 mins by autoradiography in presence of 1 uM of mGluR5 antagonist MPEP; conditions: 1 M, tested as the 18F-labelled form; outline: as §1
[11] = biological target: Metabotropic glutamate receptor 1 (Rattus norvegicus) (UniProt P23385); test: Binding affinity to mGluR1 in rat whole brain at 1 MBq/ml after 30 mins by autoradiography in presence of 1 uM of mGluR1 antagonist JNJ16259685; conditions: 1 M, tested as the 18F-labelled form; outline: as §1
[12] = biological target: Metabotropic glutamate receptor 1 (Rattus norvegicus) (UniProt P23385); test: Binding affinity to mGluR1 in rat hippocampus at 1 MBq/ml after 30 mins by autoradiography in presence of 1 uM of mGluR1 antagonist JNJ16259685; format: tissue-based; conditions: 1 M, tested as the 18F-labelled form; outline: as §1
[13] = biological target: Metabotropic glutamate receptor 1 (Rattus norvegicus) (UniProt P23385); test: Binding affinity to mGluR1 in rat hippocampus at 1 MBq/ml after 30 mins by autoradiography in presence of 1 uM non-radiolabeled compound; format: tissue-based; conditions: 1 M, tested as the 18F-labelled form; outline: as §1
[14] = biological target: Metabotropic glutamate receptor 1 (Rattus norvegicus) (UniProt P23385); test: Binding affinity to mGluR1 in rat pons-medulla at 1 MBq/ml after 30 mins by autoradiography in presence of 1 uM non-radiolabeled compound; conditions: 1 M, tested as the 18F-labelled form; outline: as §1
[15] = biological target: Metabotropic glutamate receptor 1 (Rattus norvegicus) (UniProt P23385); test: Binding affinity to mGluR1 in rat cerebellum at 1 MBq/ml after 30 mins by autoradiography in presence of 1 uM of mGluR5 antagonist MPEP; format: tissue-based; conditions: 1 M, tested as the 18F-labelled form; outline: as §1
[16] = biological target: Metabotropic glutamate receptor 1 (Rattus norvegicus) (UniProt P23385); test: Binding affinity to mGluR1 in rat hippocampus at 1 MBq/ml after 30 mins by autoradiography; format: tissue-based; conditions: 1 M, tested as the 18F-labelled form; outline: as §1
[17] = biological target: Metabotropic glutamate receptor 1 (Rattus norvegicus) (UniProt P23385); test: Binding affinity to mGluR1 in rat thalamus at 1 MBq/ml after 30 mins by autoradiography in presence of 1 uM of mGluR5 antagonist MPEP; format: tissue-based; conditions: 1 M, tested as the 18F-labelled form; outline: as §1
[18] = biological target: Metabotropic glutamate receptor 1 (Rattus norvegicus) (UniProt P23385); test: Binding affinity to mGluR1 in rat cerebellum at 1 MBq/ml after 30 mins by autoradiography in presence of 1 uM of mGluR1 antagonist JNJ16259685; format: tissue-based; conditions: 1 M, tested as the 18F-labelled form; outline: as §1
[19] = biological target: Metabotropic glutamate receptor 1 (Rattus norvegicus) (UniProt P23385); test: Binding affinity to mGluR1 in rat cerebral cortex at 1 MBq/ml after 30 mins by autoradiography; format: tissue-based; conditions: 1 M, tested as the 18F-labelled form; outline: as §1
[20] = biological target: Metabotropic glutamate receptor 1 (Rattus norvegicus) (UniProt P23385); test: Binding affinity to mGluR1 in rat pons-medulla at 1 MBq/ml after 30 mins by autoradiography in presence of 1 uM of mGluR1 antagonist JNJ16259685; conditions: 1 M, tested as the 18F-labelled form; outline: as §1
[21] = biological target: Metabotropic glutamate receptor 1 (Rattus norvegicus) (UniProt P23385); test: Binding affinity to mGluR1 in rat cerebellum at 1 MBq/ml after 30 mins by autoradiography in presence of 1 uM non-radiolabeled compound; format: tissue-based; conditions: 1 M, tested as the 18F-labelled form; outline: as §1
[22] = biological target: Metabotropic glutamate receptor 1 (Rattus norvegicus) (UniProt P23385); test: Binding affinity to mGluR1 in rat cerebellum at 1 MBq/ml after 30 mins by autoradiography; format: tissue-based; conditions: 1 M, tested as the 18F-labelled form; outline: as §1
[23] = biological target: Metabotropic glutamate receptor 1 (Rattus norvegicus) (UniProt P23385); test: Binding affinity to mGluR1 in rat cerebral cortex at 1 MBq/ml after 30 mins by autoradiography in presence of 1 uM non-radiolabeled compound; format: tissue-based; conditions: 1 M, tested as the 18F-labelled form; outline: as §1
[24] = biological target: Metabotropic glutamate receptor 1 (Rattus norvegicus) (UniProt P23385); test: Binding affinity to mGluR1 in rat thalamus at 1 MBq/ml after 30 mins by autoradiography in presence of 1 uM of mGluR1 antagonist JNJ16259685; format: tissue-based; conditions: 1 M, tested as the 18F-labelled form; outline: as §1
[25] = biological target: Metabotropic glutamate receptor 1 (Rattus norvegicus) (UniProt P23385); test: Binding affinity to mGluR1 in rat striatum at 1 MBq/ml after 30 mins by autoradiography in presence of 1 uM of mGluR5 antagonist MPEP; format: tissue-based; conditions: 1 M, tested as the 18F-labelled form; outline: as §1
[26] = biological target: Metabotropic glutamate receptor 1 (Rattus norvegicus) (UniProt P23385); test: Binding affinity to mGluR1 in rat cerebral cortex at 1 MBq/ml after 30 mins by autoradiography in presence of 1 uM of mGluR5 antagonist MPEP; format: tissue-based; conditions: 1 M, tested as the 18F-labelled form; outline: as §1
Thalamus [27] = test: Biodistribution in Sprague-Dawley rat thalamus at 5 MBq, iv after 30 mins by autoradiography in presence of 1 mg/kg of mGluR1 antagonist JNJ16259685; format: organism-based; design: dose 1 mg/kg, route intravenous; conditions: in vivo, 0.5 h
Outline: (§2)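 Male Sprague–Dawley rats given about 5 MBq radioligand in saline by tail vein, with or without co-injected JNJ16259685 at 1 mg/kg. Killed by cervical dislocation 30 min after injection. Brains frozen on dry ice, cut into 20 µm sagittal sections, and imaged by autoradiography as for the in vitro sections.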

Striatum [28] = test: Biodistribution in Sprague-Dawley rat striatum at 5 MBq, iv after 30 mins by autoradiography; format: ADME, organism-based; conditions: in vivo, 0.5 h; outline: as §2
Rattus norvegicus [29] = test: Biodistribution in Sprague-Dawley rat pons-medulla at 5 MBq, iv after 30 mins by autoradiography; format: ADME, organism-based; conditions: in vivo, 0.5 h; outline: as §2
Hippocampus [30] = test: Biodistribution in Sprague-Dawley rat hippocampus at 5 MBq, iv after 30 mins by autoradiography in presence of 1 mg/kg of mGluR1 antagonist JNJ16259685; format: organism-based; design: dose 1 mg/kg, route intravenous; conditions: in vivo, 0.5 h; outline: as §2
Cerebral cortex [31] = test: Biodistribution in Sprague-Dawley rat cerebral cortex at 5 MBq, iv after 30 mins by autoradiography in presence of 1 mg/kg of mGluR1 antagonist JNJ16259685; format: organism-based; design: dose 1 mg/kg, route intravenous; conditions: in vivo, 0.5 h; outline: as §2
Cerebral cortex [32] = test: Biodistribution in Sprague-Dawley rat cerebral cortex at 5 MBq, iv after 30 mins by autoradiography; format: ADME, organism-based; conditions: in vivo, 0.5 h; outline: as §2
[33] = Octanol-water distribution coefficient, Log D of the compound in at pH 7.4 by shaking method; format: physicochemical
Outline: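 Radioligand partitioned between n-octanol and PBS at pH 7.4 by shaking. Vortexed 3 min at room temperature, centrifuged 3500 rpm for 5 min. 1 mL of each phase weighed and counted. Organic layer re-partitioned until Log D values were consistent. Log D = Log[cpm/g octanol / cpm/g PBS]. Done in triplicate.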

Striatum [34] = test: Biodistribution in Sprague-Dawley rat striatum at 5 MBq, iv after 30 mins by autoradiography in presence of 1 mg/kg of mGluR1 antagonist JNJ16259685; format: organism-based; design: dose 1 mg/kg, route intravenous; conditions: in vivo, 0.5 h; outline: as §2
Hippocampus [35] = test: Biodistribution in Sprague-Dawley rat hippocampus at 5 MBq, iv after 30 mins by autoradiography; format: ADME, organism-based; conditions: in vivo, 0.5 h; outline: as §2
Cerebellum [36] = test: Biodistribution in Sprague-Dawley rat cerebellum at 5 MBq, iv after 30 mins by autoradiography; format: ADME, organism-based; conditions: in vivo, 0.5 h; outline: as §2
Thalamus [37] = test: Biodistribution in Sprague-Dawley rat thalamus at 5 MBq, iv after 30 mins by autoradiography; format: ADME, organism-based; conditions: in vivo, 0.5 h; outline: as §2
Rattus norvegicus [38] = test: Biodistribution in Sprague-Dawley rat pons-medulla at 5 MBq, iv after 30 mins by autoradiography in presence of 1 mg/kg of mGluR1 antagonist JNJ16259685; format: organism-based; design: dose 1 mg/kg, route intravenous; conditions: in vivo, 0.5 h; outline: as §2
Cerebellum [39] = test: Biodistribution in Sprague-Dawley rat cerebellum at 5 MBq, iv after 30 mins by autoradiography in presence of 1 mg/kg of mGluR1 antagonist JNJ16259685; format: organism-based; design: dose 1 mg/kg, route intravenous; conditions: in vivo, 0.5 h; outline: as §2

Compound: CC(C)Nc1cc(-c2csc(N(C)C(=O)c3ccc(F)cc3)n2)ncn1
- Activity [1]: 222 PSL/mm2
- Activity [2]: inactive
- Activity [3]: inactive
- Activity [4]: 602 PSL/mm2
- Activity [5]: inactive
- Activity [6]: 739 PSL/mm2
- Activity [7]: 6.9 PSL/mm2
- Activity [8]: 568 PSL/mm2
- Activity [9]: inactive
- Activity [10]: 181 PSL/mm2
- Activity [11]: 6.7 PSL/mm2
- Activity [12]: inactive
- Activity [13]: inactive
- Activity [14]: inactive
- Activity [15]: 683 PSL/mm2
- Activity [16]: 680 PSL/mm2
- Activity [17]: 618 PSL/mm2
- Activity [18]: inactive
- Activity [19]: 375 PSL/mm2
- Activity [20]: inactive
- Activity [21]: inactive
- Activity [22]: 719 PSL/mm2
- Activity [23]: inactive
- Activity [24]: inactive
- Activity [25]: 497 PSL/mm2
- Activity [26]: 316 PSL/mm2

Compound: CC(C)Nc1cc(-c2csc(N(C)C(=O)c3ccc([18F])cc3)n2)ncn1
- Drug uptake (Thalamus [27]): 63.1 PSL/mm2
- Drug uptake (Striatum [28]): 478.5 PSL/mm2
- Drug uptake (Rattus norvegicus [29]): 69.3 PSL/mm2
- Drug uptake (Hippocampus [30]): 58.3 PSL/mm2
- Drug uptake (Cerebral cortex [31]): 49.6 PSL/mm2
- Drug uptake (Cerebral cortex [32]): 342.2 PSL/mm2
- logD [33]: 1.46
- Drug uptake (Striatum [34]): 54.1 PSL/mm2
- Drug uptake (Hippocampus [35]): 428.1 PSL/mm2
- Drug uptake (Cerebellum [36]): 635.9 PSL/mm2
- Drug uptake (Thalamus [37]): 672.6 PSL/mm2
- Drug uptake (Rattus norvegicus [38]): 58.8 PSL/mm2
- Drug uptake (Cerebellum [39]): 76.6 PSL/mm2
